The source made the active and inactive calls.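 The calls were made as follows: active = toxic dose over resistance-reversal dose ratio above 10, when the toxic dose is under 15 µM; inactive = the rest.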
Test system: Igrov ABCG2 cells + mitoxantrone, trypan blue viability, 3 d
Assay: ABCG2-mediated chemoresistance reversal and toxicity – Igrov cells, one SAR set, orthogonal assay for ABC transporter inhibitor project, SAR follow-up (AID 2830)
Settings: for CC50: measured here: toxicity without chemotherapeutic (TD50)
How it was run: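 Test system – ABCG2-expressing Igrove cells, drug-resistant · Reagent – mitoxantrone as chemotherapeutic selective agent, fixed concentration · Timing – 3-day compound exposure alongside mitoxantrone · Detection – trypan blue exclusion with light-microscope cell counting · Measure – compound concentration halving cell viability under mitoxantrone (CR50)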

Row | Structure (SMILES) | EC50 | CC50 [µM]
1 | COc1ccc(/C=N/NC(=O)c2cccnc2)cc1CN1CCN(c2ccc(F)cc2)CC1 | 8.71 µM (inactive) | 15.4
2 | CC1=NN(c2ccc([N+](=O)[O-])cc2)C(=O)/C1=C/N(C)C | 54.4 µM (inactive) | 78.4
3 | COc1ccc(-c2nn(-c3ccccc3)cc2/C=C/C(=O)N2CCN(c3ccccn3)CC2)cc1 | 1.22 µM | > 100
4 | CCN(CC)P(=O)(Nc1cccc(C(F)(F)F)c1)c1ccc(N(C)C)cc1NC(=O)c1ccco1 (stereo not given) | 2.31 µM (inactive) | 19.8
5 | O=[N+]([O-])c1ccccc1-c1nc(-c2ccc(Br)o2)no1 | 15.6 µM (inactive) | 23.2
6 | CCCCn1c(O)c(N=Nc2ccccn2)c2ccccc21 | 3.73 µM (inactive) | 7.62
7 | CCOC(=O)c1c(NC(=O)CSc2ncccn2)sc2c1CCN(Cc1ccccc1)C2 | 0.117 µM (inactive) | 2.61
8 | Cc1nc2cc(-c3cccc(F)c3)nn2c(N2CCN(C(=O)c3ccco3)CC2)c1C | 0.419 µM | > 100
9 | O=[N+]([O-])c1ccc(Nc2nc(Cl)nc(NCCO)n2)cc1 | 55.5 µM (inactive) | > 100
10 | CNc1nc2cc([N+](=O)[O-])c([N+](=O)[O-])cc2nc1NC | 5.77 µM (inactive) | 7.32
11 | CCOC(=O)c1cccc(NC(=O)c2cnc3ccccc3n2)c1 | 17.5 µM (inactive) | 67.8
12 | COC(=O)c1ccc(C(C(=O)NC2CCCCC2)N(Cc2ccccc2)C(=O)Cc2cccs2)cc1 (stereo not given) | 8.93 µM | > 100
13 | CCCCN(C)C1=CC2=CC(=C(C#N)C#N)CCC2CC1 (stereo not given) | 5.77 µM | 67.8
14 | Cc1cc(C)c(C#N)c(SCc2c(F)cccc2[N+](=O)[O-])n1 | 18.3 µM (inactive) | > 100
15 | N#Cc1ccc(-c2ccc(OCC(=O)NCCc3ccccc3)cc2)cc1 | 4.73 µM | > 100

Reference: PubChem BioAssay AID2830 (NMMLSC, 2010)
